Seven compounds from ChEMBL document CHEMBL4387760, “Synthesis of oxytocin derivatives lipidated via a carbonate or carbamate linkage as a long-acting therapeutic agent for social impairment-like behaviors” (Bioorg Med Chem, 2019) can be followed below.

Molecules are shown by their SMILES. Calls of active or inactive are those of the source. The calls are words filed in the database; no cut-off is given here.

The target in one experiment is T1, Vasopressin V1b receptor (Homo sapiens, UniProt P47901).
T1 sequence (P47901 whole entry): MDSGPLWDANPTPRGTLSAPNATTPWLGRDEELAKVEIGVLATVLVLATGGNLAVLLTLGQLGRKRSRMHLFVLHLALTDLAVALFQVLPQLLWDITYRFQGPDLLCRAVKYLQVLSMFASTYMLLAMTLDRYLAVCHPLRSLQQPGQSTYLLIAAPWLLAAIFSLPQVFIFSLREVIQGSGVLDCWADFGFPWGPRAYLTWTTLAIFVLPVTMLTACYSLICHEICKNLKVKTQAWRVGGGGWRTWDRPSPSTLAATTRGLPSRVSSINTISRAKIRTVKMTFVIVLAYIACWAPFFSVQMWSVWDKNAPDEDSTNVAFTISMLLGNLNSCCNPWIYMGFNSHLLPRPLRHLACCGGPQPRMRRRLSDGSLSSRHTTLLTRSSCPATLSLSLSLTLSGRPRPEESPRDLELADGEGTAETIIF
In words: Agonist activity at human V1B receptor expressed in HEK293 cells assessed as intracellular calcium level measured at 3 secs interval for 5 mins by fura-2/AM dye based micro spectrofluorometric method. The class given is functional, cell-based. In general terms: Calcium flux is commonly read through the fluorescence of an indicator in the cells.

In experiment [1] the test system is Mus musculus. In words: Improvement in paternal nurturing behavior in CD38 knock out Slc:ICR mouse sire model of autism spectrum disorder assessed as parental scores to retrieve pups by sires at 100 ng/100 g, ip administered as single dose measured after 30 mins by parental retrieval test (reference value: 0 +/- 0 No units). The class given is functional.
Experiment [2] concerns the target T2, Oxytocin receptor (Homo sapiens) (UniProt P30559).
T2 sequence (whole entry): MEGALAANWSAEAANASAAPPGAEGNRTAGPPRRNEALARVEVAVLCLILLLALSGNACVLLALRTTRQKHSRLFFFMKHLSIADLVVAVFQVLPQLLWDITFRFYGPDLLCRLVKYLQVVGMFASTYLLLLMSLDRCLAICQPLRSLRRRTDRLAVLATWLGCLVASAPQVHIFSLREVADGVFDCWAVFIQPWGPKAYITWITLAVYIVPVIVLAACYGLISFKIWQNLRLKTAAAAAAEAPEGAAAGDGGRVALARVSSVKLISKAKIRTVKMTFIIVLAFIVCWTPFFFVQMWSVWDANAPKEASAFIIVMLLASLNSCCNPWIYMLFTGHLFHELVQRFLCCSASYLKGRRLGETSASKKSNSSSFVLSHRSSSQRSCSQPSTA
In words: Agonist activity at human OTR receptor expressed in HEK293 cells measured at 3 secs interval for 5 mins by fura-2/AM dye based micro spectrofluorometric method relative to OT. The class given is cell-based. The gist of the method: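 HEK-293 cells stably expressing human OTR (G418-selected) were loaded with fura-2/AM (final […] as printed) at 37 °C for 30 min, then washed in HEPES-buffered saline, pH 7.4. F340/F380 ratio was read every 3 s for 5 min at 37 °C, normalized to 10-s pre-application baseline, as % of maximal OT response. Three independent experiments, 20 cells per dish; EC50 derived.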

Another experiment concerns the target T3, Oxytocin receptor (Homo sapiens, UniProt P30559).
T3 sequence (P30559 whole entry): T2 sequence (whole entry)
Put plainly: Agonist activity at human OTR receptor expressed in HEK293 cells assessed as intracellular calcium level measured at 3 secs interval for 5 mins by fura-2/AM dye based micro spectrofluorometric method. In kind it is functional, cell-based. The essentials: (§1)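 HEK-293 cells stably expressing the receptor (G418-selected) were loaded with fura-2/AM for 30 min at 37 °C and washed in HEPES-buffered saline, pH 7.4. Fluorescence was read at 37 °C with 340/380 nm excitation, and F340/F380 was normalized to the 10 s baseline. Responses were expressed as % of the OT maximum (OTR) or the AVP maximum (V1A), with EC50 from 3 independent experiments at 20 cells/dish.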

The test system of experiment [3] is Mus musculus. Put plainly: Improvement in paternal nurturing behavior in CD38 knock out Slc:ICR mouse sire model of autism spectrum disorder assessed as parental scores to retrieve pups by sires at 100 ng/100 g, ip administered as single dose measured after 24 hrs by parental retrieval test (reference value: 0 +/- 0 No units). In kind it is functional.
The target of the next experiment is Vasopressin V1a receptor (Homo sapiens, UniProt P37288). In words: Agonist activity at human V1A receptor expressed in HEK293 cells assessed as intracellular calcium level measured at 3 secs interval for 5 mins by fura-2/AM dye based micro spectrofluorometric method. In kind it is functional, cell-based. The essentials: as §1
Chain of Vasopressin V1a receptor (P37288 whole entry): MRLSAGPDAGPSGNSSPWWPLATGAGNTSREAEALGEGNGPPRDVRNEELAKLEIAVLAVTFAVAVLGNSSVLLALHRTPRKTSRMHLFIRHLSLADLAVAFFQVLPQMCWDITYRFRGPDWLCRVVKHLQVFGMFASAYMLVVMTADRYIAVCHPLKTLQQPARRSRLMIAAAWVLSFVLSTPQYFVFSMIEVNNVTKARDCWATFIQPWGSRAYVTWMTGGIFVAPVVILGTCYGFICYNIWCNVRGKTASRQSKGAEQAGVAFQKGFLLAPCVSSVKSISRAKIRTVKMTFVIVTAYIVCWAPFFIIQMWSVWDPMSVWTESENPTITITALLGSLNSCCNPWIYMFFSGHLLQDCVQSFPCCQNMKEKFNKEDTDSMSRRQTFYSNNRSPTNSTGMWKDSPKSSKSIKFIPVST
Experiment [4] deals with Mus musculus. Put plainly: Improvement in paternal nurturing behavior in CD38 knock out Slc:ICR mouse sire model of autism spectrum disorder assessed as increase in parental scores to retrieve pups by sires at 100 ng/100 g, ip administered as single dose measured after 48 hrs by parental retrieval test. The class given is functional, organism-based. The gist of the method:
(§2)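 This time-course test used CD38KOCC sires (Slc:ICR) paired with females. Each received a single ip dose of 100 ng/100 g body weight in PBS, with PBS as vehicle control. Paternal pup-retrieval scores were recorded at successive times after injection, including 6, 12, 24 and 48 h. Treatment effects were analysed by two-way ANOVA.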

The subject of experiment [5] is Mus musculus. In words: Improvement in paternal nurturing behavior in CD38 knock out Slc:ICR mouse sire model of autism spectrum disorder assessed as increase in parental scores to retrieve pups by sires at 100 ng/100 g, ip administered as single dose measured after 12 hrs by parental retrieval test. The class given is functional, organism-based. The essentials: as §2

In experiment [6] the test system is Mus musculus. Put plainly: Improvement in paternal nurturing behavior in CD38 knock out Slc:ICR mouse sire model of autism spectrum disorder assessed as increase in parental scores to retrieve pups by sires at 100 ng/100 g, ip administered as single dose measured after 24 hrs by parental retrieval test. The class given is functional, organism-based.
For experiment [7], the system named is Mus musculus. In words: Improvement in paternal nurturing behavior in CD38 knock out Slc:ICR mouse sire model of autism spectrum disorder assessed as parental scores to retrieve pups by sires at 100 ng/100 g, ip administered as single dose measured after 6 hrs by parental retrieval test. The class given is functional, organism-based. The essentials: as §2

In general, EC50 refers to the concentration at which the effect is half-maximal. The term Emax denotes the greatest response seen or fitted, relative to the assay's reference.

Regarding `CCCCCCCCCCCCCCCC(=O)N[C@H]1CSSC[C@@H](C(=O)N2CCC[C@H]2C(=O)N[C@@H](CC(C)C)C(=O)NCC(N)=O)NC(=O)[C@H](CC(N)=O)NC(=O)[C@H](CCC(N)=O)NC(=O)[C@H]([C@@H](C)CC)NC(=O)[C@H](Cc2ccc(OC(=O)NCCCCCCCCCCCCCC)cc2)NC1=O`, the EC50 on Vasopressin V1b receptor, on Oxytocin receptor and on Vasopressin V1a receptor was more than 100 µM throughout. The Activity in the experiment on Mus musculus [1] is recorded as 3.3; with Mus musculus [3], 3.6. The same compound showed a maximal effect (Emax) in [2] of 0%.

With `CCCCCCCCCCCCCCCC(=O)N[C@H]1CSSC[C@@H](C(=O)N2CCC[C@H]2C(=O)N[C@@H](CC(C)C)C(=O)NCC(N)=O)NC(=O)[C@H](CC(N)=O)NC(=O)[C@H](CCC(N)=O)NC(=O)[C@H]([C@@H](C)CC)NC(=O)[C@H](Cc2ccc(OC(=O)OCCCCCCCCCCCCCC)cc2)NC1=O`, the EC50 at Vasopressin V1b receptor and on Vasopressin V1a receptor was more than 100 µM each time. Besides, the Activity in the experiment with Mus musculus [1] was determined as 6.8; with Mus musculus [3] it was 3.1. In experiment [2], this compound registered an Emax of 15.3%.

As for `CCCCCCCCCCCCCCCCOC(=O)Oc1ccc(C[C@@H]2NC(=O)[C@@H](NC(=O)CCCCCCCCCCCCCCC)CSSC[C@@H](C(=O)N3CCC[C@H]3C(=O)N[C@@H](CC(C)C)C(=O)NCC(N)=O)NC(=O)[C@H](CC(N)=O)NC(=O)[C@H](CCC(N)=O)NC(=O)[C@H]([C@@H](C)CC)NC2=O)cc1`, the result in the experiment with Mus musculus [4] was inactive. Besides, the outcome with Mus musculus [5] and with Mus musculus [6] was Active. The EC50 on Vasopressin V1b receptor, on Oxytocin receptor and on Vasopressin V1a receptor was more than 100 µM in each case. The figures for the Activity in the experiment with Mus musculus [1] and in the experiment on Mus musculus [3] were 2 and 5.2, respectively. The same compound returned an Emax in experiment [2] of 0%.

Take `CCCCCCCCCCCCCCCNC(=O)Oc1ccc(C[C@@H]2NC(=O)[C@@H](NC(=O)CCCCCCCCCCCCCCC)CSSC[C@@H](C(=O)N3CCC[C@H]3C(=O)N[C@@H](CC(C)C)C(=O)NCC(N)=O)NC(=O)[C@H](CC(N)=O)NC(=O)[C@H](CCC(N)=O)NC(=O)[C@H]([C@@H](C)CC)NC2=O)cc1`: the EC50 on Vasopressin V1b receptor is more than 100 µM; on Oxytocin receptor, more than 10 µM; on Vasopressin V1a receptor, more than 100 µM. The Activity was determined as 2 in the experiment on Mus musculus [1] and 3.1 in the experiment with Mus musculus [3].

Take `CCCCCCCCCCCCCCCCNC(=O)Oc1ccc(C[C@@H]2NC(=O)[C@@H](NC(=O)CCCCCCCCCCCCCCC)CSSC[C@@H](C(=O)N3CCC[C@H]3C(=O)N[C@@H](CC(C)C)C(=O)NCC(N)=O)NC(=O)[C@H](CC(N)=O)NC(=O)[C@H](CCC(N)=O)NC(=O)[C@H]([C@@H](C)CC)NC2=O)cc1`: the half-maximal effective concentration (EC50) at Vasopressin V1b receptor, at Oxytocin receptor and at Vasopressin V1a receptor was more than 100 µM each time. Besides, the Activity is reported as 1.9 in the experiment with Mus musculus [1] and 3.4 in the experiment with Mus musculus [3]. The compound further showed an Emax in experiment [2] of 0%.

Take `CC[C@H](C)[C@@H]1NC(=O)[C@H](Cc2ccc(O)cc2)NC(=O)[C@@H](N)CSSC[C@@H](C(=O)N2CCC[C@H]2C(=O)N[C@@H](CC(C)C)C(=O)NCC(N)=O)NC(=O)[C@H](CC(N)=O)NC(=O)[C@H](CCC(N)=O)NC1=O` [OXYTOCIN]: the Activity in the experiment on Mus musculus [1] was found to be 5.3; with Mus musculus [3], 0. In addition, the outcome in the experiment on Mus musculus [7] was inactive.

`CCCCCCCCCCCCCCCOC(=O)Oc1ccc(C[C@@H]2NC(=O)[C@@H](NC(=O)CCCCCCCCCCCCCCC)CSSC[C@@H](C(=O)N3CCC[C@H]3C(=O)N[C@@H](CC(C)C)C(=O)NCC(N)=O)NC(=O)[C@H](CC(N)=O)NC(=O)[C@H](CCC(N)=O)NC(=O)[C@H]([C@@H](C)CC)NC2=O)cc1`: the EC50 at Vasopressin V1b receptor, on Oxytocin receptor and on Vasopressin V1a receptor was more than 100 µM in each case. In addition, the values for the Activity in the experiment on Mus musculus [1] and with Mus musculus [3] were 3.9 and 2.9, respectively. In experiment [2], this compound returned an Emax of 0%.
